# From publication PMC6690187 (Cancer chemotherapy and pharmacology, 2012)
# Key:
# [1] = S9 metabolism, rat hepatic S9 fractions; assay type: in vitro ADME; conditions: rat S9 1 mg/ml, 10 μM, within an hour of incubation, 37°C
# [2] = Pharmacokinetic and tissue distribution studies in CD-1 mice; assay type: in vivo, female CD-1 mice
# [3] = Pharmacokinetic studies in nude mice; assay type: in vivo, female athymic nude mice; conditions: for intact compound in plasma / time to highest plasma concentration: solution formulation
# In short: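 Female athymic nude mice (~25 g) received a solution formulation (PEG400/EtOH/Tween 80/D5W) at 20 mg/kg i.v., 50 mg/kg i.p. or 100 mg/kg p.o. Others received a suspension (0.05% Tween 80/saline) at 15 mg/kg i.p. or 100 mg/kg p.o. Heparinized retro-orbital blood was taken from 5 min to 24 h (i.v.) or 10 min to 48 h, with ≥3 samples per time point. Plasma was extracted with acetonitrile and measured by HPLC-UV.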
# six different cell lines = conditions: cited from earlier work
# [4] = system: xenograft models of glioma (SF295), lung (H522), breast (MDA-MB-435), ovarian (OVCAR-3) cancers; conditions: SF295, H522, MDA-MB-435, OVCAR-3 xenografts; cited from earlier work
# [5] = system: MDA-MB-435 breast cancer xenograft; conditions: oral doses 70-280 mg/kg and i.v. dose 10 mg/kg; cited from earlier work
# mouse plasma proteins = test: Binding to mouse plasma proteins; assay type: in vitro ADME; conditions: 37°C 1 h
# In short: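 Test compound added to mouse plasma at 0.1, 1.0 and 10 μM and held at 37°C for 1 h; methanol replaced plasma in controls. Samples were centrifuged through 30 kDa ultrafiltration units at 2,000×g until dry. Filtrate (free, F) and unfiltered solution (total, T) were each measured in triplicate by HPLC-UV at 308 nm. Filter-bound amount (X) was included: % bound = [(T–F–X)/T] × 100.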
# [6] = Stability of ML-970 in mouse plasma; assay type: in vitro ADME; conditions: for compound remaining intact: 4°C
# In short: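 Mouse plasma was spiked with 1 or 10 μM test compound. Samples were held at 37°C in a water bath (sampled at 5, 10, 20, 30 and 60 min and at 2, 4 and 8 h), at 4°C (0.5–24 h) or at −80°C (1, 2 and 4 weeks). Each sample was extracted and measured by HPLC-UV at 308 nm. Remaining amount was expressed as % of the starting concentration versus time.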
# [7] = S9 metabolism, human hepatic S9 fractions; assay type: in vitro ADME; conditions: human S9 1 mg/ml, 10 μM, within an hour of incubation, 37°C
# [8] = S9 metabolism, mouse hepatic S9 fractions; assay type: in vitro ADME; conditions: mouse S9 1 mg/ml, 10 μM, within an hour of incubation, 37°C
# [9] = Urinary and fecal excretion after i.v. injection; assay type: in vivo, mice; conditions: i.v. injection 20 mg/kg, first 48 h, parent compound
# In short: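 Female nude mice dosed i.v. (20 mg/kg, solution formulation) were housed in metabolic cages, and urine and feces were collected for up to 48 h. Containers and cages were rinsed twice with 0.9% saline. Urine and each wash were extracted directly, analysed separately and summed. Feces were homogenized in PBS (5 ml/g), extracted with acetonitrile and measured by HPLC. Results were expressed as % of dose.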
# [10] = Preliminary pharmacokinetics; assay type: in vivo, female Sprague-Dawley rats; conditions: rats, oral 2.5 vs 5 mg/kg; exception intestine
# In short: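 Female Sprague-Dawley rats received oral doses of 2.5 or 5 mg/kg in (PEG400/EtOH/Tween 80 = 6:3:1)/D5W = 1:2, either as a single dose or once daily for 5 days. Plasma was sampled at 1, 6 and 12 h. Lungs, liver, kidneys, small intestine and small-intestine contents were collected at 12 h on days 1 and 5. Tissues were homogenized in PBS, extracted with acetonitrile and analysed by HPLC.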
# NCI60 = conditions: read-out: average GI50; NCI60 screening, cytotoxic activity; cited from earlier work
# [11] = in vitro assays and xenograft studies; cited from earlier work
# [12] = Urinary and fecal excretion, higher dose in CD-1 mice; assay type: in vivo; conditions: 40 mg/kg i.v.
# [13] = CD-1 mice, PEG400/EtOH/Tween 80/D5W, i.v., 2.5 mg/kg, plasma
# [14] = CD-1 mice, PEG400/EtOH/Tween 80/D5W, p.o., 2.5 mg/kg, plasma
# [15] = CD-1 mice, PEG400/EtOH/Tween 80/D5W, p.o., 5 mg/kg, plasma
# [16] = nude mice, 0.05% Tween 80/Saline, i.p., 15 mg/kg, plasma
# [17] = nude mice, 0.05% Tween 80/Saline, p.o., 100 mg/kg, plasma
# [18] = nude mice, PEG400/EtOH/Tween 80/D5W, i.p., 50 mg/kg, plasma
# [19] = nude mice, PEG400/EtOH/Tween 80/D5W, i.v., 20 mg/kg, plasma
# [20] = nude mice, PEG400/EtOH/Tween 80/D5W, p.o., 100 mg/kg, plasma
smiles,measurement,setting,value
COc1cc2cc(C(=O)Nc3cc(N)c4ccccc4c3CCCl)[nH]c2c(OC)c1OC [ML-970],loss of parent compound with S9 enzymes,[1],no significant loss of the parent compound
same,AUC0~∞,[2]; [13],1960 ng·h/mL
same,CL or CL/F,[2]; [13],1.27 mL/g/h
same,Cmax,[2]; [13],4340 ng/mL
same,MRT,[2]; [13],2.76 h
same,T1/2,[2]; [13],0.31 h
same,Tmax,[2]; [13],0 h
same,Vss,[2]; [13],3.52 mL/g
same,F^oral,"[2]; CD-1 mice, PEG400/EtOH/Tween 80/D5W, p.o., 2.5 mg/kg",0.43
same,AUC0~∞,[2]; [14],850 ng·h/mL
same,CL or CL/F,[2]; [14],2.61 mL/g/h
same,Cmax,[2]; [14],550 ng/mL
same,MRT,[2]; [14],8.28 h
same,T1/2,[2]; [14],10.73 h
same,Tmax,[2]; [14],0.08 h
same,F^oral,"[2]; CD-1 mice, PEG400/EtOH/Tween 80/D5W, p.o., 5 mg/kg",0.44
same,AUC0~∞,[2]; [15],1730 ng·h/mL
same,CL or CL/F,[2]; [15],3.22 mL/g/h
same,Cmax,[2]; [15],990 ng/mL
same,MRT,[2]; [15],1.8 h
same,T1/2,[2]; [15],2.97 h
same,Tmax,[2]; [15],0.5 h
same,tissue distribution,"[2]; mice, i.v. 2.5 mg/kg and p.o. 2.5 mg/kg, levels stayed relatively high for at least 24 h","high levels of ML-970 in the liver, gallbladder, and small intestine"
same,toxicity observed in pharmacokinetic studies,"[3]; doses from 10 to 100 mg/kg, soluble and suspension formulations",did not observe any toxicity
same,AUC0~∞,[3]; [16],5350 ng·h/mL
same,CL or CL/F,[3]; [16],2.67 mL/g/h
same,Cmax,[3]; [16],1160 ng/mL
same,MRT,[3]; [16],6.21 h
same,T1/2,[3]; [16],6.14 h
same,Tmax,[3]; [16],1 h
same,AUC0~∞,[3]; [17],11520 ng·h/mL
same,CL or CL/F,[3]; [17],8.07 mL/g/h
same,Cmax,[3]; [17],1520 ng/mL
same,MRT,[3]; [17],8.1 h
same,T1/2,[3]; [17],6.73 h
same,Tmax,[3]; [17],1 h
same,intact compound in plasma,"[3]; nude mice, 8 h after i.v. 20 mg/kg",still detectable
same,intact compound in plasma,"[3]; nude mice, 24 h after i.p. 50 mg/kg",could still be detected
same,intact compound in plasma,"[3]; nude mice, 24 h after p.o. 100 mg/kg",could still be detected
same,AUC0~∞,[3]; [18],42110 ng·h/mL
same,CL or CL/F,[3]; [18],1.19 mL/g/h
same,Cmax,[3]; [18],20390 ng/mL
same,MRT,[3]; [18],2.5 h
same,T1/2,[3]; [18],4.58 h
same,Tmax,[3]; [18],0.17 h
same,AUC0~∞,[3]; [19],14890 ng·h/mL
same,CL or CL/F,[3]; [19],1.35 mL/g/h
same,Cmax,[3]; [19],22350 ng/mL
same,MRT,[3]; [19],0.87 h
same,T1/2,[3]; [19],0.78 h
same,Tmax,[3]; [19],0 h
same,Vss,[3]; [19],1.18 mL/g
same,F^oral,"[3]; nude mice, PEG400/EtOH/Tween 80/D5W, p.o., 100 mg/kg",0.53
same,AUC0~∞,[3]; [20],39630 ng·h/mL
same,CL or CL/F,[3]; [20],2.52 mL/g/h
same,Cmax,[3]; [20],18930 ng/mL
same,MRT,[3]; [20],2.82 h
same,T1/2,[3]; [20],4.26 h
same,Tmax,[3]; [20],0.5 h
same,time to highest plasma concentration,"[3]; nude mice, i.p. 50 mg/kg",10 min
same,time to highest plasma concentration,"[3]; nude mice, oral gavage 100 mg/kg",30 min
same,cell lines killed in hollow fiber assay,six different cell lines,efficiently killing six different cell lines
same,hollow fiber assay total score,six different cell lines,54 points
same,antitumor effects in xenograft models,[4],significant antitumor effects in all of the models
same,tumor growth,[5],inhibited tumor growth
same,weight loss (index for host toxicity),[5],no weight loss
same,binding to plasma proteins,mouse plasma proteins; 0.1 μM,87.57%
same,binding to plasma proteins,mouse plasma proteins; 1.0 μM,89.31%
same,binding to plasma proteins,mouse plasma proteins; 10.0 μM,90.89%
same,compound remaining intact,[6]; 24-h storage (summary),approximately 90%
same,compound remaining intact,"[6]; 24 h, 1 μM",88.6%
same,compound remaining intact,"[6]; 24 h, 10 μM",92.4%
same,compound remaining,"[6]; 37°C, 8-h incubation, both 1 and 10 μM (summary)",approximately 70%
same,compound remaining,"[6]; 37°C, 8 h, 1 μM",70.9%
same,compound remaining,"[6]; 37°C, 8 h, 10 μM",70.2%
same,compound remaining,"[6]; −80°C, 4 weeks, 1 μM",87.5%
same,compound remaining,"[6]; −80°C, 4 weeks, 10 μM",89.8%
same,degradation on storage,"[6]; −80°C, a week of storage",no significant degradation
same,loss of parent compound with S9 enzymes,[7],no significant loss of the parent compound
same,loss of parent compound with S9 enzymes,[8],no significant loss of the parent compound
same,compound excreted in feces,[9],1.14%
same,compound excreted in urine,[9],less than 0.5%
same,tissue concentrations between two doses,[10],no significant difference
same,GI50,NCI60,34 nM
same,liver and bone marrow toxicity compared with other CC-1065 analogs,[11],decreased liver and bone marrow toxicity
same,compound excreted in urine,[12]; 48 h after treatment,about 1%
same,parental compound excreted in feces,[12]; first 8 h,less than 0.1%
